Test results reported in ChEMBL document CHEMBL1123103, “Pyrimidinones. 1. 2-Amino-5-halo-6-aryl-4(3H)-pyrimidinones. Interferon-inducing antiviral agents” (1985).
The source made the active and inactive calls. No cut-off for these calls is given here.

Tests used:
Mus musculus [1] = test: Evaluation for serum interferon response from a single 800 mg/kg intraperitoneal administration in vesicular stomatitis virus on […] cells; Range 10-50 units/mL; format: functional
Procedure, shortened: (§1)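 Mice got a single ip 800 mg/kg dose. Blood was drawn 3, 6, 8 and 12 h later from five mice per group and pooled. Interferon titer was measured by plaque reduction with vesicular stomatitis virus on L929 cells. Titer is the reciprocal serum dilution cutting plaques by 50% versus untreated cultures. Peak response within 24 h was banded: ≥2000, ~500-1000, ~50-500, ~10-50 U/mL.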

Semliki Forest virus [2] = test: Antiviral activity against Forest virus (SFV); format: functional
Procedure, shortened: (§2)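 ICR or CD-1 mice of both sexes got one drug dose by the route in the line (ip, po or sc). The drug was a suspension in 0.9% NaCl or in a CMC/polysorbate 80/benzyl alcohol/NaCl vehicle. […] Deaths were recorded daily for 6 days, 24 mice/group. ED50 is the minimal dose protecting 50% of mice, by probit analysis.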

Human alphaherpesvirus 1 = test: Intraperitoneal administration against herpes simplex virus type-1 (HSV-1) infected mice; format: functional
Procedure, shortened: (§3)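 ICR or CD-1 mice got drug ip in saline as the total daily dose (mg/kg/day). It was split into doses at -40, -28, -20, -3 and +3 h relative to ip inoculation with 5.6×10^4 pfu HSV-1. Mice were followed for 22 days, 15/group. Protection index = (control mortality − treated mortality)/control mortality; >0.25 counted active. Only the lowest protective dose is recorded.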

Semliki Forest virus [3] = test: Effective dose administered perorally againist Forest virus infected mice; format: functional; conditions: po; procedure, shortened: as §2
Semliki Forest virus [4] = test: Effective dose administered subcutaneously againist Forest virus infected mice; format: functional; conditions: sc; procedure, shortened: as §2
Mus musculus [5] = test: Protection index after intraperitoneal administration (50 mg/kg/day) against herpes simplex virus type-1 (HSV-1) infected mice [protection index=(control mortality-treated mortality)/control mortality]; format: functional; procedure, shortened: as §3
Semliki Forest virus [6] = test: Effective dose administered intraperitoneally againist Forest virus infected mice; format: functional, organism-based
Procedure, shortened: (§4)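 Drug was suspended in 0.9% NaCl or in a carboxymethylcellulose/polysorbate 80/benzyl alcohol/NaCl vehicle. Deaths were recorded daily for 6 days, with 24 mice per group. The ED50 is the minimal dose protecting 50% of mice, calculated by probit analysis.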

Semliki Forest virus [7] = test: Effective dose administered perorally against Forest virus infected mice; format: functional, organism-based; procedure, shortened: as §4
Semliki Forest virus [8] = test: Effective dose administered subcutaneously against Forest virus infected mice; format: functional, organism-based; procedure, shortened: as §4
Mus musculus [9] = test: The compound was evaluated for the serum interferon response from a single 800 mg/kg intraperitoneal administration in vesicular stomatitis virus on […] cells; Range 500-1000 units/mL; format: functional; procedure, shortened: as §1
Mus musculus [10] = test: Protection index after intraperitoneal administration (25 mg/kg/day) against herpes simplex virus type-1 (HSV-1) infected mice [protection index=(control mortality-treated mortality)/control mortality]; format: functional; procedure, shortened: as §3
Mus musculus [11] = test: The compound was evaluated for the serum interferon response from a single 800 mg/kg intraperitoneal administration in vesicular stomatitis virus on […] cells; range 50-500; format: functional; procedure, shortened: as §1
[12] = system: Vesicular stomatitis virus; test: Evaluation for serum interferon response from a single 800 mg/kg intraperitoneal administration in vesicular stomatitis virus on […] cells.; format: functional; procedure, shortened: as §1

Row | Compound | ED50 (Semliki Forest virus [2]) | Protection index (Human alphaherpesvirus 1) | ED50 (Semliki Forest virus [3]) | ED50 (Semliki Forest virus [4]) | ED50 (Semliki Forest virus [7]) | ED50 (Semliki Forest virus [8]) | other results
1 | CCCOc1cccc(-c2nc(N)nc(O)c2I)c1 | 100 mg/kg | 0 |  |  |  |  | IFN (Mus musculus [1]): 10 units/mL
2 | COc1cccc(-c2nc(N)nc(O)c2I)c1 | 40 mg/kg |  | > 400 mg/kg | > 400 mg/kg |  |  | IFN (Mus musculus [1]): 10 units/mL; Protection index (Mus musculus [5]): 0.54
3 | Nc1nc(O)c(Br)c(-c2ccc3ccccc3n2)n1 |  | 0.14 |  |  | inactive | inactive | ED50 (Semliki Forest virus [6]): inactive
4 | Nc1nc(O)c(Br)c(-c2ccncc2)n1 | > 400 mg/kg | 0 |  |  | inactive | inactive | 
5 | Nc1nc(O)c(I)c(-c2ccc3ccccc3n2)n1 |  |  |  |  | inactive | inactive | ED50 (Semliki Forest virus [6]): inactive
6 | Nc1nc(O)c(I)c(-c2cccc(F)c2)n1 | 10 mg/kg |  | > 400 mg/kg | 80 mg/kg |  |  | IFN (Mus musculus [9]): 500 units/mL; Protection index (Mus musculus [10]): 0.25
7 | Cc1ccc(-c2nc(N)nc(O)c2I)cc1 | 115 mg/kg |  | > 400 mg/kg | > 400 mg/kg |  |  | IFN (Mus musculus [1]): 10 units/mL
8 | Nc1nc(O)c(Cl)c(-c2cc(F)ccc2F)n1 | 165 mg/kg |  | > 400 mg/kg |  |  |  | IFN (Mus musculus [9]): 500 units/mL
9 | Nc1nc(O)c(I)c(-c2cccc(Br)c2)n1 | 65 mg/kg |  | > 400 mg/kg | 90 mg/kg |  |  | IFN (Mus musculus [11]): 500 mL
10 | Nc1nc(O)c(Cl)c(-c2ccc3ccccc3n2)n1 |  | 0.07 |  |  | inactive | inactive | ED50 (Semliki Forest virus [6]): inactive
11 | COc1cccc(-c2nc(N)nc(O)c2Br)c1 | 10 mg/kg |  | > 400 mg/kg | 55 mg/kg |  |  | IFN [12]: 50 units/mL; Protection index (Mus musculus [5]): 0.62
12 | Nc1nc(O)c(Cl)c(-c2ccccc2F)n1 | 105 mg/kg |  | 105 mg/kg | 115 mg/kg |  |  | IFN [12]: >=2000 ml; Protection index (Mus musculus [5]): 0.69
13 | Nc1nc(O)c(I)c(-c2ccoc2)n1 | > 400 mg/kg |  |  |  | inactive | inactive | 
14 | Nc1nc(O)c(Br)c(-c2c(F)ccc(F)c2F)n1 |  | 0 |  |  |  |  | ED50 (Semliki Forest virus [6]): inactive
15 | CCCOc1cccc(-c2nc(N)nc(O)c2Cl)c1 | 40 mg/kg | 0.13 | > 400 mg/kg |  |  |  | IFN (Mus musculus [1]): 10 units/mL
16 | Nc1nc(O)c(Br)c(-c2cccc(Br)c2)n1 | 110 mg/kg | 0.47 | > 400 mg/kg | > 400 mg/kg |  |  | IFN (Mus musculus [11]): 500 mL
17 | Nc1nc(O)c(Cl)c(-c2cccc(F)c2F)n1 | 70 mg/kg | 0.93 | 200 mg/kg |  |  |  | IFN (Mus musculus [9]): 500 units/mL
18 | Nc1nc(O)c(Br)c(-c2cccc(F)c2)n1 | 70 mg/kg |  | 175 mg/kg | 155 mg/kg |  |  | IFN [12]: >=2000 ml; Protection index (Mus musculus [10]): 0.64
19 | CCCOc1cccc(-c2nc(N)nc(O)c2Br)c1 | 100 mg/kg | 0.4 | > 400 mg/kg | > 400 mg/kg |  |  | IFN (Mus musculus [1]): 10 units/mL
20 | CC(C)(C)c1ccc(-c2nc(N)nc(O)c2Cl)cc1 |  |  |  |  | inactive | inactive | ED50 (Semliki Forest virus [6]): inactive
21 | COc1ccc(-c2nc(N)nc(O)c2I)cc1 | > 400 mg/kg |  |  |  | inactive | inactive | 
22 | Nc1nc(O)c(Br)c(-c2cccc3ccccc23)n1 | 40 mg/kg | 0 | > 400 mg/kg | > 400 mg/kg |  |  | IFN (Mus musculus [1]): 10 units/mL
23 | Nc1nc(O)c(Br)c(-c2ccc3ccccc3c2)n1 | > 400 mg/kg |  |  |  | inactive | inactive | 
24 | Nc1nc(O)c(Br)c(-c2ccc(-c3ccccc3)cc2)n1 |  |  |  |  | inactive | inactive | ED50 (Semliki Forest virus [6]): inactive
